Source: PubChem (Broad Institute)
This is a sample that favours compounds with a hit; in the whole collection about 2.6% have one here.
Ecoli rRNA inh: reduced GFP signal of wild-type E. coli, primary screen, bacterial rRNA inhibitor project, GFP/RFP fluorescence, OD600, single point | E. coli WT GFP vs humanized-ribosome RFP mutants, 24 h; active compounds read low; DMSO median 0, no signal -100 | GFP signal change (wild-type ribosome), % (test concentration not listed) | 1.6% of 350,000 active;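 active = significant combined selectivity score with lowered wild-type GFP, culture density cut under 30%, mutant RFP and density less affected; inactive = any of these conditions unmet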
Vif inh: HIV Vif self-association inhibitors, primary screen, imaging, HEK293T, single point. HEK293T cells, Vif self-association by quenched fluorescence, 24 h. inhibition, % at 7.49 µM. 0.35% of 340,000 active; in the data active = inhibition above about 50%, passing the limit was not always enough; inconclusive = no clear call, values can overlap the other calls; inactive = below about 31%
HIV Env fusion: inhibitors of HIV-1 Env-driven cell-cell fusion, primary screen, HeLa-JRFL effector, CEM21 target cells, luciferase; inhibition, % at 12.3 µM; 1.1% of 360,000 active;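 active = mean replicate inhibition score of at least 50 and every replicate individually at or above 50; inconclusive = only one of the two criteria met; inactive = mean below 50 and not all replicates reaching 50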;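 note: 0% = plate neutral controls and 100% = maraviroc near 300 nM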
S100A4 inh HTS: inhibitors of S100A4-myosin IIA peptide binding, primary screen, biochemical, fluorescence polarization, TAMRA-MyoIIA peptide; Protein S100-A4 (Homo sapiens), P26447; inhibition, % at 10.7 µM; 0.14% of 360,000 active;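 active = mean inhibition of at least 70% across replicates, with every replicate also reaching that level; inconclusive = mean inhibition reaches 70% but some replicates fall short; inactive = mean inhibition below 70%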
Target sequence (P26447 whole entry, looked up): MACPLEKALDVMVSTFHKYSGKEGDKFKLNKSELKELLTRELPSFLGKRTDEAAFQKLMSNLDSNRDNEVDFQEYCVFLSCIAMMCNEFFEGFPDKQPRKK
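Material: S100A4 monomer protein | Medium: HEPES pH 7.2 with CaCl2, KCl, NaCl, DTT, Triton | Reagent: Labelled myosin peptide probe, 5 nM | Doses: One dose per compound | Times: 5 min incubation before reading | Benchmarks: Neutral control DMSO, positive control TFP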
miR122 inh: miR-122 Renilla sensor signal increase in Huh7, primary screen, miR-122 inhibitor project, cell-based, single point, plate reader; Huh7 miR-122 Renilla luciferase sensor, 48 h; neutral wells = 0, positive control = 100; activation (reporter increase), % at 12.5 µM; 0.3% of 340,000 active;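 active = mean replicate activation score at least 90 and every replicate individually at or above 90; inconclusive = only one of the two criteria met; inactive = neither criterion met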;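 note: higher luciferase means less miR-122 activity so hits act as miR-122 inhibitors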
FN deposition inh: inhibitors of fibronectin matrix deposition, primary screen, AH1F cells, Alexa488-fibronectin fluorescence, plate reader. AH1F fibroblasts, overnight. inhibition, % at 12.6 µM. 0.086% of 350,000 active. AID 743247, 2014;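 active = mean inhibition across replicates of 30% or more, regardless of how many single replicates reach that level; inconclusive = mean under 30% yet at least half of replicates reach 30%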;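 note: positive control wells lacked labelled fibronectin entirely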
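Test system: AH1F fibroblast monolayer depositing Alexa488-labelled fibronectin into matrix. Input: 10000 cells per well. Technique: fluorescence, ex 485 nm, em 525 nm. Buffer or medium: DMEM plus 2% serum, read in PBS. Timing: 1 h cell adhesion before compound, then overnight fibronectin incubation. Compound: single dose, pinned. Read-out basis: inhibition from reduced deposited-fibronectin fluorescence.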
* hit, by the source's call; i = inactive; ? = inconclusive; . = not tested or not shown; [ ] = dose if it differs, or a comment.

SMILES	Ecoli rRNA inh	Vif inh	HIV Env fusion	S100A4 inh HTS	miR122 inh	FN deposition inh
O=C(Cc1cccs1)N/N=C/c1ccccc1	.	6	-8	3	-1	1
COc1ccc(NC(=O)Nc2cc(C(C)(C)C)on2)cc1OC	-26*	6	6	-7	.	-8
O=C(C1CC1)N1CCN(c2ccc([N+](=O)[O-])cc2-n2cccc2)CC1	-30*	-4	1	4	.	5
CCOc1ccc2nc(NC(=O)CS(=O)(=O)c3ccccc3)sc2c1	.	-7	.	.	-1	.
S=c1[nH]nc(-c2ccccc2)n1/N=C/c1cccs1	-19*	-1	.	2	2	.
O=C(Nc1cccc(-c2cn3cccnc3n2)c1)c1ccc(Br)o1	-6	81*	-53	-3	11	-4
Cc1ccc(S(=O)(=O)N2CCC(=O)N(CCOCc3ccc(C(F)(F)F)cc3)CC2)cc1	-32	-3	69*	-29	.	17
Cc1ccc2nc(C3CCN(S(=O)(=O)c4ccc5ccccc5c4)CC3)[nH]c2c1	-29*	2	?	0	-5	-9
Cc1cccc(C)c1NC(=O)Nc1nc(C(N)c2ccccc2Cl)cs1 (stereo unspecified)	-2	-1	-30	-4	-1	-3
Cn1nc(-c2ccccc2)cc1NC(=O)Nc1ccc(F)cc1	-40*	19	-2	-8	5	2
Cc1cc(-c2ccccc2)nc(N/N=C/c2ccc(O)cc2)n1	-7	-8	-36	-4	-9	1
CSCCC(NC(=O)c1ccccc1Br)C(=O)NC(C)CCc1ccccc1 (stereo unspecified)	0	-5	64*	-6	.	.
O=C(Cc1cccc2ccccc12)NCCOc1ccccc1F	-39*	-2	12	-12	-1	-9
C[C@@H]1CN([C@@H](C)CO)C(=O)c2cc(-c3ccc(C(=O)N(C)C)cc3)cnc2O[C@H]1CN(C)C(=O)C1CC1	6	.	-41[16.7 µM]	-1	-3[16.7 µM]	4
CC(C)C(=O)Nc1cc(S(=O)(=O)Nc2cccc(Cl)c2)ccc1Cl	-22*	2	3	-2	256*	5
C[C@@H](NC(=O)C[C@H]1CC[C@H](NC(=O)C2CCC2)[C@@H](CO)O1)c1ccccc1	-1	.	-4[16.7 µM]	6	.	.
S=C(NCCc1ccccn1)Nc1ccc(Cl)c(Cl)c1	.	1	.	.	.	12
Cc1ccccc1Cc1c(C)nc2c(C(=O)N3CCN(Cc4ccc5c(c4)OCO5)CC3)cnn2c1C	.	-1	60*	.	3	.
Cc1noc(C)c1NC(=O)N(C)C[C@H]1OCCCC[C@@H](C)Oc2ccc(NS(=O)(=O)c3cccs3)cc2C(=O)N([C@@H](C)CO)C[C@H]1C	-1	.	6[16.7 µM]	-9	-3[16.7 µM]	.
C/C(=N\NC(N)=O)c1ccc(-n2ccnc2)cc1	-16*	1	5	3	-4	3
Cc1[nH]nc2c1C(c1ccc(F)cc1)N(c1ccccc1)C2=O (stereo unspecified)	1	.	-7	1	.	2
C[C@@H]1CCCCO[C@H](CN(C)C(=O)c2ccccc2)[C@@H](C)CN([C@H](C)CO)C(=O)c2cc(NC(=O)Nc3ccccc3)ccc2O1	-1	.	-4[16.7 µM]	-56	0[16.7 µM]	-1
Cc1nnc(SC(=O)N2c3ccccc3Sc3ccccc32)s1	.	5	69*	.	-8	11
O=C(NC(=S)NNC(=O)c1ccccc1F)c1cccnc1	-19*	-3	0	0	-1	-2
COc1ccccc1NC(=O)N[C@H]1C=C[C@@H](CC(=O)NCc2ccc(Cl)c(Cl)c2)O[C@@H]1CO	-3	.	28[16.7 µM]	-5	-16[16.7 µM]	-3
